Experimental data as given in ChEMBL document CHEMBL1153060, “Part 1: Structure-Activity Relationship (SAR) investigations of fused pyrazoles as potent, selective and orally available inhibitors of p38alpha mitogen-activated protein kinase” (Bioorg Med Chem Lett, 2009).
≈ marks a conversion by molar mass, not a printed value.

Tests used:
THP-1 = experiment: Inhibition of LPS-induced TNFalpha release in human THP1 cells after 3 hrs; type: functional, cell-based; conditions: THP-1, 3 h
Procedure, shortened: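 THP1 cell line challenged with LPS, with TNFα secretion as read-out. IC50 is the mean of at least three independent dose–response curves, or of two where flagged.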

Blood = experiment: Inhibition of TNF-alpha-stimulated IL8 production in human whole blood incubated for 1 hr before TNFalpha challenge measured after 16 to 18 hrs; type: functional, tissue-based
Procedure, shortened: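 Human whole blood diluted to 50% and stimulated with TNFα, with IL-8 secretion as read-out. IC50 is the mean of at least three independent dose–response curves, or of two where flagged.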

[1] = biological target: Mitogen-activated protein kinase 14 (Homo sapiens, UniProt Q16539); experiment: Inhibition of human recombinant p38alpha assessed as phosphorylation of ATF2 by scintillation proximity assay
[2] = Clearance in Sprague-Dawley rat at 2 mg/kg, iv; type: ADME, organism-based; design: dose 2 mg/kg, route intravenous; conditions: in vivo
Procedure, shortened: (§1)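 Male Sprague–Dawley rats given 2.0 mg/kg iv (in DMSO) or 2.0 mg/kg po. Values are the mean of three rats. Reported parameters are CL, Vdss, t1/2, AUC(0-inf) and oral F.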

[3] = Solubility in 0.01N HCl; type: physicochemical
[4] = Oral bioavailability in Sprague-Dawley rat at 2 mg/kg; type: ADME, organism-based; conditions: in vivo; procedure, shortened: as §1
[5] = AUC (0 to infinity) in Sprague-Dawley rat at 2 mg/kg, po; type: ADME, organism-based; design: time infinity, dose 2 mg/kg, route oral; conditions: plasma; procedure, shortened: as §1
[6] = Solubility in simulated intestinal fluid; type: physicochemical
[7] = Half life in Sprague-Dawley rat at 2 mg/kg, iv; type: ADME, organism-based; design: dose 2 mg/kg, route intravenous; conditions: in vivo; procedure, shortened: as §1
[8] = Volume of distribution at steady state in Sprague-Dawley rat at 2 mg/kg, iv; type: ADME, organism-based; design: dose 2 mg/kg, route intravenous; conditions: in vivo, read-out: Vdss; procedure, shortened: as §1
[9] = Solubility in phosphate buffered saline; type: physicochemical
[10] = Protein binding in rat plasma by ultrafiltration method; conditions: read-out: PPB (converted)
[11] = Ratio of drug level in brain to plasma in Lewis rat; type: ADME; conditions: read-out: BPR
Rattus norvegicus [12] = experiment: Inhibition of LPS-induced TNFalpha production in po dosed Lewis rat administered 60 mins prior to LPS challenge measured after 90 mins by ELISA
Rattus norvegicus [13] = species on record: Rattus norvegicus; experiment: Plasma concentration in Lewis rat at ED50; type: ADME, organism-based; conditions: in vivo
Cytochrome P450 2D6 = Cytochrome P450 2D6 (Homo sapiens, UniProt P10635); experiment: Inhibition of CYP2D6; type: ADME
Cytochrome P450 2C9 = Cytochrome P450 2C9 (Homo sapiens, UniProt P11712); experiment: Inhibition of CYP2C9; type: ADME
Rattus norvegicus [14] = experiment: Inhibition of LPS-induced TNFalpha production in Lewis rat at 0.1 mg/kg, po administered 60 mins prior to LPS challenge measured after 90 mins by ELISA
Rattus norvegicus [15] = experiment: Inhibition of LPS-induced TNFalpha production in Lewis rat at 0.03 mg/kg, po administered 60 mins prior to LPS challenge measured after 90 mins by ELISA
Cytochrome P450 2C19 = Cytochrome P450 2C19 (Homo sapiens, UniProt P33261); experiment: Inhibition of CYP2C19; type: ADME
Rattus norvegicus [16] = experiment: Inhibition of LPS-induced TNFalpha production in Lewis rat at 0.01 mg/kg, po administered 60 mins prior to LPS challenge measured after 90 mins by ELISA
Rattus norvegicus [17] = experiment: Inhibition of LPS-induced TNFalpha production in Lewis rat at 0.3 mg/kg, po administered 60 mins prior to LPS challenge measured after 90 mins by ELISA
[18] = biological target: RAF proto-oncogene serine/threonine-protein kinase (Homo sapiens) (UniProt P04049); experiment: Inhibition of c-Raf at 1.5 uM; values are per cent of control
RAF proto-oncogene serine/threonine-protein kinase (Homo sapiens), sequence (P04049 whole entry): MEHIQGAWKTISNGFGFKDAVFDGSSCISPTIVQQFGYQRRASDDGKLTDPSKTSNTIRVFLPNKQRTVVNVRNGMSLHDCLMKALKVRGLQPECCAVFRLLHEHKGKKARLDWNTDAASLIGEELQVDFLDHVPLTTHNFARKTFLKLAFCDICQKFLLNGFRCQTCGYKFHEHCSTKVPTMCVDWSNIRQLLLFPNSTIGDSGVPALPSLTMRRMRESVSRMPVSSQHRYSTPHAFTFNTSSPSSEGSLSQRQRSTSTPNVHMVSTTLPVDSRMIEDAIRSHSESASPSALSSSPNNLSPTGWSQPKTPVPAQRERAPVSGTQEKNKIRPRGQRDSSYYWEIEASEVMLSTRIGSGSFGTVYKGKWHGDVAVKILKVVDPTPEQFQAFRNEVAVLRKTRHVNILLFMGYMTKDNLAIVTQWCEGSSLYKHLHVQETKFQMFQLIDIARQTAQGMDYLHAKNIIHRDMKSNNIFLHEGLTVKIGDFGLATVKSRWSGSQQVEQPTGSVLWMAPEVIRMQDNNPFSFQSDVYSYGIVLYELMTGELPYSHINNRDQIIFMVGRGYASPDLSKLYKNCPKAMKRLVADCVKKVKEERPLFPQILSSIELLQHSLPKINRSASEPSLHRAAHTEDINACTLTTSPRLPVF

Mitogen-activated protein kinase 14, sequence (Q16539 whole entry): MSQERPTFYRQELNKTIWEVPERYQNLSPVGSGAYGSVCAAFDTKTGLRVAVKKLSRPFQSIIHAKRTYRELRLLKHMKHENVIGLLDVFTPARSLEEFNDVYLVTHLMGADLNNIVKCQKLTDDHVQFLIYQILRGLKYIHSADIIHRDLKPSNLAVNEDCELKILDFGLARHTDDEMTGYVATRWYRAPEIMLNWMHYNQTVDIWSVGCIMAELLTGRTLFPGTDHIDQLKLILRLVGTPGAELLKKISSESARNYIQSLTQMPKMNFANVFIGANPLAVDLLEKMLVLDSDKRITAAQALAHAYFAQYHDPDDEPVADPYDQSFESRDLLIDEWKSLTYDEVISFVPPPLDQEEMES
Cytochrome P450 2C9, sequence (P11712 whole entry): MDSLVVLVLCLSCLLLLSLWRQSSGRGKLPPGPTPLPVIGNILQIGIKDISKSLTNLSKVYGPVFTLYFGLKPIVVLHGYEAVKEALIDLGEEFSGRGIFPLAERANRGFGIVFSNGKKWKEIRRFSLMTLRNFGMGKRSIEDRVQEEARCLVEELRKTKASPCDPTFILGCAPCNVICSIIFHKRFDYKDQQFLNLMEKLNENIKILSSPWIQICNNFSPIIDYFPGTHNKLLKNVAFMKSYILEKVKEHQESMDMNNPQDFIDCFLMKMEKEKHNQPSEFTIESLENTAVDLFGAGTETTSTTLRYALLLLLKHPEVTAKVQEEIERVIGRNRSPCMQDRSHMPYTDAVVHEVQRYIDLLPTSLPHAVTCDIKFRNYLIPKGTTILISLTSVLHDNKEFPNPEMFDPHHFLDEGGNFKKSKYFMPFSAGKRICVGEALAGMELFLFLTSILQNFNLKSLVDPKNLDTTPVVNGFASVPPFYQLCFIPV
Cytochrome P450 2C19, sequence (P33261 whole entry): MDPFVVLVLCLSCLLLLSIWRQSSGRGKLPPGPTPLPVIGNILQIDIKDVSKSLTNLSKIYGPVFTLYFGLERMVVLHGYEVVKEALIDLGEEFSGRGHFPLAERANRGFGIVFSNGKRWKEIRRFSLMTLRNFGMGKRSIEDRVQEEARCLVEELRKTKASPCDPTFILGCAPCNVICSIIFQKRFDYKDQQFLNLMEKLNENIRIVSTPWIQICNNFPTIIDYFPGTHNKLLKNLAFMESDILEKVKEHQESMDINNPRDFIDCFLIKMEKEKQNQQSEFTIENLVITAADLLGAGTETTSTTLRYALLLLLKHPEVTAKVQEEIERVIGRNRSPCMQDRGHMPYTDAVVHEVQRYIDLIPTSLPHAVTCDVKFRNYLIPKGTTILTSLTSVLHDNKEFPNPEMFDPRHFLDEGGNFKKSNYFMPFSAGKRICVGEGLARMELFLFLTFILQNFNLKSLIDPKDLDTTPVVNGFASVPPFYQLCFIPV
Cytochrome P450 2D6, sequence (P10635 whole entry): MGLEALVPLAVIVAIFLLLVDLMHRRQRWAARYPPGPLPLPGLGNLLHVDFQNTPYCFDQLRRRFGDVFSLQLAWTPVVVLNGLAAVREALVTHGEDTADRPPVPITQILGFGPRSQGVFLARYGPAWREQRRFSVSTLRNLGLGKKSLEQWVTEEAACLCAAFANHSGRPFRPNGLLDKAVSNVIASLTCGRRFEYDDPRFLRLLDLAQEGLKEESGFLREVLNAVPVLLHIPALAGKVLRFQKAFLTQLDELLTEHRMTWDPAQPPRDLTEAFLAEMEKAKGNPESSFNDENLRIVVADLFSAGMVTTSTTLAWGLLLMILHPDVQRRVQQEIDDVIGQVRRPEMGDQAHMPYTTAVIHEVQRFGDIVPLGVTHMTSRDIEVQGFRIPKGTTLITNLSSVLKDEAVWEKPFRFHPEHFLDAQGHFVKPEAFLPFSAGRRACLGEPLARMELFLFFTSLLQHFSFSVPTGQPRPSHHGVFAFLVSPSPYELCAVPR

SMILES	IC50 (THP-1)	IC50 (Blood)	IC50 [1]	clearance [2]	bioavailability [4]	AUC(0-inf) [5]	half-life [7]	Vd [8]	other results
Cn1c(=O)cc(Nc2cc(C(=O)NC3CC3)ccc2F)c2cnn(-c3ccc(F)cc3F)c21	6.7 nM	19 nM	13 nM						
Cn1c(=O)cc(Nc2cc(C(=O)NC3CC3)ccc2Cl)c2cnn(-c3cc(F)ccc3F)c21	1.1 nM	1.9 nM	1.1 nM	8.67 mL/min/kg	56%	2160 ng·h/mL	2.1 h	1.2 L/kg	solubility [3]: 28.6 µg/mL (≈ 60.9 µM); solubility [6]: 35.2 µg/mL (≈ 74.9 µM); solubility [9]: 24.9 µg/mL (≈ 53 µM)
Cc1ccc(C(=O)NC2CC2)cc1Nc1cc(=O)n(C)c2c1cnn2-c1cccc(F)c1	1.3 nM	1.7 nM	3.3 nM						
Cc1ccc(C(=O)NC2CC2)cc1Nc1cc(=O)n(C)c2c1cnn2-c1cc(F)ccc1F	1 nM	2.5 nM	2.9 nM						
Cn1c(=O)cc(NC2CCOCC2)c2cnn(-c3cccc(F)c3)c21	> 2500 nM	> 2500 nM	> 1000 nM						
Cn1c(=O)cc(Nc2cc(C(=O)NC3CC3)ccc2Cl)c2cnn(-c3ccc(F)cc3F)c21	0.44 nM	1.1 nM		6.17 mL/min/kg	81%	4610 ng·h/mL	3.8 h	1.2 L/kg	fraction unbound [10]: 0.02; solubility [3]: 67.1 µg/mL (≈ 143 µM); Kp [11]: 0.06; ED50 (Rattus norvegicus [12]): 0.05 mg/kg; Cp (Rattus norvegicus [13]): 0.9 ng/mL; IC50 (Cytochrome P450 2D6): 22700 nM; IC50 (Cytochrome P450 2C9): 8400 nM; solubility [6]: 81.7 µg/mL (≈ 174 µM); inhibition in vivo at 0.1 mg/kg (Rattus norvegicus [14]): 83.9%; inhibition in vivo at 0.03 mg/kg (Rattus norvegicus [15]): 22.6%; IC50 (Cytochrome P450 2C19): 16000 nM; inhibition in vivo at 0.01 mg/kg (Rattus norvegicus [16]): 21.6%; inhibition in vivo at 0.3 mg/kg (Rattus norvegicus [17]): 98.4%; residual activity [18]: 75%; solubility [9]: 60.6 µg/mL (≈ 129 µM)
Cc1ccc(C(=O)NC2CC2)cc1Nc1cc(=O)n(C)c2c1cnn2-c1ccc(F)cc1F	1 nM	2.4 nM							
Cc1ccc(C(=O)O)cc1Nc1cc(=O)n(C)c2c1cnn2-c1ccc(F)cc1F	> 2500 nM	> 2500 nM	> 1000 nM						
Cc1ccc(C(=O)NC(C)(C)C)cc1Nc1cc(=O)n(C)c2c1cnn2-c1ccc(F)cc1F	65 nM	204 nM	269 nM						
CONC(=O)c1ccc(C)c(Nc2cc(=O)n(C)c3c2cnn3-c2ccc(F)cc2F)c1	1.1 nM	1.4 nM	1.1 nM	43.3 mL/min/kg	15%	120 ng·h/mL	3.3 h	1.7 L/kg	
Cc1ccncc1Nc1cc(=O)n(C)c2c1cnn2-c1cc(F)ccc1F	208 nM	403 nM	444 nM						
CCn1c(=O)cc(Nc2cc(C(=O)NC3CC3)ccc2Cl)c2cnn(-c3ccc(F)cc3)c21	1 nM	0.93 nM	1.2 nM	6.83 mL/min/kg	45%	2290 ng·h/mL	3.7 h	1.8 L/kg	
Cn1c(=O)cc(Oc2cc(C(=O)NC3CC3)ccc2Cl)c2cnn(-c3cc(F)ccc3F)c21	14 nM	79 nM	3.3 nM						solubility [3]: 24.8 µg/mL (≈ 52.7 µM); solubility [6]: 49 µg/mL (≈ 104 µM); solubility [9]: 14.7 µg/mL (≈ 31.2 µM)
CCn1c(=O)cc(Oc2cc(C(=O)NC3CC3)ccc2C)c2cnn(-c3ccc(F)cc3)c21	1.8 nM	13 nM	4 nM	4.5 mL/min/kg	41%	1500 ng·h/mL	3.2 h	1.1 L/kg	
Cc1ccc(C(N)=O)cc1Nc1cc(=O)n(C)c2c1cnn2-c1cc(F)ccc1F	7.5 nM	7.1 nM	3.7 nM						
Cc1ccc(C(=O)NC2CC2)cc1Oc1cc(=O)n(C)c2c1cnn2-c1ccc(F)cc1F	3.5 nM	16 nM	7.8 nM						solubility [3]: 5.7 µg/mL (≈ 12.7 µM); solubility [6]: 12.2 µg/mL (≈ 27.1 µM); solubility [9]: 5.3 µg/mL (≈ 11.8 µM)
Cc1ccc(C(=O)NC2CC2)cc1Oc1cc(=O)n(C)c2c1cnn2-c1cccc(F)c1	12 nM	29 nM	8.5 nM						
Cc1ccc(C(N)=O)cc1Nc1cc(=O)n(C)c2c1cnn2-c1ccc(F)cc1F	1.9 nM	3.4 nM	2.6 nM						
CCn1c(=O)cc(Nc2cc(C(=O)NC3CC3)ccc2Cl)c2cnn(-c3ccc(F)cc3F)c21	0.67 nM	1.3 nM	1.1 nM	7 mL/min/kg	16%	776 ng·h/mL	3.4 h	1.5 L/kg	
CCn1c(=O)cc(Nc2cc(C(=O)NC3CC3)ccc2C)c2cnn(-c3ccc(F)cc3)c21	1.1 nM	1.9 nM	4 nM						
Cn1c(=O)cc(Nc2ccc(F)cc2F)c2cnn(-c3ccc(F)cc3F)c21	937 nM	> 2500 nM	> 1000 nM						
Cc1ccc(C(=O)NC2CC2)cc1Nc1cc(=O)n(C)c2c1cnn2-c1c(F)cccc1F	0.87 nM	1.3 nM	1.9 nM	14.7 mL/min/kg	12%	273 ng·h/mL	2.8 h	1.2 L/kg	
Cn1c(=O)cc(Nc2cc(C(=O)NC3CC3)ccc2F)c2cnn(-c3c(F)cccc3F)c21	3.2 nM	8.2 nM	1.9 nM						
Cn1c(=O)cc(Nc2cc(C(=O)NC3CC3)ccc2Cl)c2cnn(-c3c(F)cccc3F)c21	0.62 nM	1.5 nM	1.1 nM	21.7 mL/min/kg	9%	139 ng·h/mL	3.4 h	1.9 L/kg	
Cc1ccc(C(=O)NC2CC2)cc1Oc1cc(=O)n(C)c2c1cnn2-c1c(F)cccc1F	1 nM	2.6 nM	1.4 nM	10.5 mL/min/kg	7%	244 ng·h/mL	2.3 h	1.3 L/kg	
Cn1c(=O)cc(Nc2ccc(F)cc2)c2cnn(-c3c(F)cccc3F)c21	546 nM	> 833 nM	> 1000 nM						
Cc1ccc(C(=O)NC2CC2)cc1Oc1cc(=O)n(C)c2c1cnn2-c1cc(F)ccc1F	5 nM	16 nM	6.1 nM						
